In ChEMBL document CHEMBL1177875, “Antitumor activity of (-)-alpha-bisabolol-based thiosemicarbazones against human tumor cell lines” (2010):

Assays:
Format in all cases: functional
[1] = tested on: UACC-62; test: Cytotoxicity against human UACC62 cells by sulforhodamine B assay
Summary of the method: (§1)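 Growth of the human tumor cell line was read colorimetrically with sulforhodamine B, following the NCI standard protocol, with doxorubicin as positive control. Compounds were tested at four concentrations in 10-fold dilutions (0.25 to 250). Dose-response curves gave GI50 (the concentration for 50% growth inhibition), TGI (total growth inhibition) and LC50 (50% cell death).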

[2] = Cytotoxicity against human PCO3 cells by sulforhodamine B assay; conditions: for CC50: read-out: LC50 (the source's name); summary of the method: as §1
[3] = tested on: MCF7; test: Cytotoxicity against human MCF7 cells by sulforhodamine B assay; conditions: for CC50: read-out: LC50 (the source's name); summary of the method: as §1
[4] = tested on: K562; test: Cytotoxicity against human K562 cells by sulforhodamine B assay; conditions: for CC50: read-out: LC50 (the source's name); summary of the method: as §1
[5] = Cytotoxicity against human NCI/ADR cells by sulforhodamine B assay; conditions: NCI/ADR-RES; for CC50: read-out: LC50 (the source's name); summary of the method: as §1
[6] = tested on: NCI-H460; test: Cytotoxicity against human NCI-H460 cells by sulforhodamine B assay; conditions: for CC50: read-out: LC50 (the source's name); summary of the method: as §1
[7] = tested on: HT-29; test: Cytotoxicity against human HT-29 cells by sulforhodamine B assay; conditions: for CC50: read-out: LC50 (the source's name); summary of the method: as §1
[8] = tested on: OVCAR-3; test: Cytotoxicity against human OVCAR-3 cells by sulforhodamine B assay; conditions: for CC50: read-out: LC50 (the source's name); summary of the method: as §1

Compound	GI50 [1] [µM]	TGI [1] [µM]	GI50 [2] [µM]	TGI [2] [µM]	CC50 [2] [µM]	GI50 [3] [µM]	TGI [3] [µM]	CC50 [3] [µM]	GI50 [4] [µM]	TGI [4] [µM]	CC50 [4] [µM]	GI50 [5] [µM]	TGI [5] [µM]	CC50 [5] [µM]	GI50 [6] [µM]	TGI [6] [µM]	CC50 [6] [µM]	GI50 [7] [µM]	TGI [7] [µM]	CC50 [7] [µM]	further results
CC1=CC[C@@H]([C@@](C)(O)CCCC(C)(C)NC(=S)NN)CC1	18.5	> 100	26.8	> 100	> 100	15.3	84.2	> 100	0.02	0.38	9.58	0.76	29	> 100	12.8	84	> 100	49.4	> 100	> 100	LC50 (50% cell kill) [1]: > 100 µM; GI50 [8]: 17.2 µM; TGI [8]: > 100 µM; CC50 [8]: > 100 µM
CC(C)=CCC[C@](C)(O)[C@@H]1CC=C(C)CC1 [LEVOMENOL]	> 100	> 100	> 100	> 100	> 100	> 100	> 100	> 100	6.37	> 100	> 100	> 100	> 100	> 100	> 100	> 100	> 100	> 100	> 100	> 100	GI50 [8]: > 100 µM; TGI [8]: > 100 µM; CC50 [8]: > 100 µM
CC1=CC[C@@H]([C@@](C)(O)CCCC(C)(C)NC(=S)N/N=C\c2ccccc2)CC1	12.7	43.8	8.47	36.2	> 100	7.72	28.7	60.4	0.13	20.9	> 100	6.97	23.8	59.9	38.4	> 100	> 100	9.96	36.5	57.4	LC50 (50% cell kill) [1]: 48.4 µM; GI50 [8]: 6.97 µM; TGI [8]: 12.9 µM; CC50 [8]: 43.6 µM
COc1ccc(/C=N\NC(=S)NC(C)(C)CCC[C@](C)(O)[C@@H]2CC=C(C)CC2)cc1	7.42	22.1	7.66	76	> 100	6.5	94.9	> 100	0.22	34.9	> 100	6.73	57	> 100	5.1	> 100	> 100	7.42	35.1	> 100	LC50 (50% cell kill) [1]: 48.5 µM; GI50 [8]: 6.5 µM; TGI [8]: 15.8 µM; CC50 [8]: 46.2 µM
CC1=CC[C@@H]([C@@](C)(O)CCCC(C)(C)NC(=S)N/N=C(/C)c2ccccc2)CC1	22.4	93.3	19.9	> 100	> 100	23.6	62.9	> 100	0.01	0.07	1.54	0.75	> 100	> 100	12.6	> 100	> 100	28.4	> 100	> 100	LC50 (50% cell kill) [1]: > 100 µM; GI50 [8]: 14.3 µM; TGI [8]: 59.5 µM; CC50 [8]: > 100 µM
COc1cccc2c1C(=O)c1c(O)c3c(c(O)c1C2=O)C[C@@](O)(C(=O)CO)C[C@@H]3O[C@H]1C[C@H](N)[C@H](O)[C@H](C)O1 [DOXORUBICIN]	0.18	0.55	0.17	2.3	> 100	0.04	1.84	46	0.03	0.33	> 100	5.99	> 100	> 100	0.05	1.42	37.9	0.18	46	> 100	GI50 [8]: 0.07 µM; TGI [8]: 8.11 µM; CC50 [8]: > 100 µM
